Test results: ChEMBL document CHEMBL4028805, “Phenylthiazole Antibacterial Agents Targeting Cell Wall Synthesis Exhibit Potent Activity in Vitro and in Vivo against Vancomycin-Resistant Enterococci” (J Med Chem, 2017)
≈ marks a conversion by molar mass, not a printed value. Calls of active or inactive are those of the source.

Tests used:
Format in all cases: functional
Escherichia coli [1] = assay: Antibacterial activity against Escherichia coli 1411 after 18 to 22 hrs in absence of colistin by broth microdilution method
In short: (§1)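 Broth microdilution per CLSI guidelines. Gram-negatives grown in TSB. Each strain tested alone and again with colistin at ¼ × MIC to permeabilize the outer membrane. Plates incubated at 37 °C for 18–22 h. MIC read as the lowest concentration showing no visible growth.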

Bacillus subtilis = assay: Antibacterial activity against Bacillus subtilis assessed as bending of cells at 5 times MIC after 2 hrs in presence of methylsulfonyl methane by phase contrast microscopic analysis
In short: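 B. subtilis grown in LB at 37 °C to OD600 ~0.2, then treated at 5 × MIC with MSM for osmotic stabilisation. At 2 h, stained with FM 4-64 (1 μg/mL), DAPI (1 μg/mL) and SYTOX Green (1 μg/mL). Imaged by deconvolution fluorescence and phase contrast microscopy.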

Enterococcus faecalis [2] = assay: Antibacterial activity against Enterococcus faecalis ATCC 31975 at 4 to 8 times MIC after 48 hrs by broth microdillution method
In short: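 Single-step resistance selection. Cultures of 5 × 10^8 to 5 × 10^10 CFU/mL spread on TSA containing compound at 2×, 4× or 8× MIC and incubated aerobically at 37 °C for 48 h. Colony MICs rechecked by broth microdilution. Frequency calculated as resistant colonies per inoculum.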

Enterococcus faecalis [3] = assay: Antibacterial activity against vancomycin-resistant Enterococcus faecalis ATCC 51299 assessed as ratio of MIC after and before 6 serial passages measured after 18 hrs by broth microdillution method
In short: (§2)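 Multi-step selection over 14 passages in two weeks. McFarland 0.5 inoculum diluted 1:300 in TSB (E. faecalis) or BHI (E. faecium) to 1 × 10^5 CFU/mL. Each passage reinoculated at ~5 × 10^5 CFU/mL from the sub-inhibitory well of the previous plate. Compounds serially diluted in triplicate, incubated ≥18 h at 37 °C, MIC read visually. Resistance defined as >4-fold MIC rise.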

Enterococcus faecium = assay: Antibacterial activity against vancomycin-resistant Enterococcus faecium ATCC HM-968 after 14 serial passages measured after 18 hrs by broth microdillution method; in short: as §2
Pseudomonas aeruginosa = assay: Antibacterial activity against Pseudomonas aeruginosa ATCC 15442 after 18 to 22 hrs in presence of 1/4 times MIC colistin by broth microdilution method; in short: as §1
Enterococcus faecalis [4] = assay: Synergistic antimicrobial activity against Enterococcus faecalis ATCC 51299 after 20 hrs in presence of linezolid by checkerboard assay
In short: (§3)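 Checkerboard in TSB with a starting inoculum of 1×10^5 CFU/mL. Compound and antibiotic diluted from 2× or 4× MIC along perpendicular axes. Incubated 20 h at 37 °C. ΣFIC calculated: ≤0.5 synergy, >0.5 to <2 additive, 2–4 indifference, >4 antagonism.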

Escherichia coli [5] = assay: Antibacterial activity against tolC deficient Escherichia coli assessed as formation of misshapen cells at 25 ug/ml after 2 hrs in presence of sucrose by FM4-64/DAPI/SYTOX Green staining-based deconvolution microscopic analysis
Enterobacter cloacae = assay: Antibacterial activity against Enterobacter cloacae BAA-1154 after 18 to 22 hrs in absence of colistin by broth microdilution method
Enterococcus faecalis [6] = assay: Synergistic antimicrobial activity against Enterococcus faecalis ATCC 49533 after 20 hrs in presence of ciprofloxacin by checkerboard assay; in short: as §3

## CCCCc1ccc(-c2nc(C)c(/C(C)=N/NC(=N)N)s2)cc1
Escherichia coli [1]
  MIC: 64 mg/L (≈ 194 µM)
Bacillus subtilis
  Activity: Active
Enterococcus faecalis [2]
  Activity: Active
Enterococcus faecalis [3]
  Ratio: 1
Enterococcus faecium
  Activity: Active
Pseudomonas aeruginosa
  MIC: 1 mg/L
Enterococcus faecalis [4]
  fractional inhibitory concentration index (FICI): 2
Escherichia coli [5]
  Activity: Active
Enterobacter cloacae
  MIC: 64 mg/L (≈ 194 µM)
Enterococcus faecalis [6]
  fractional inhibitory concentration index (FICI): 0.63 - 1
